Data: ChEMBL document CHEMBL3407481, “Pyridine C-region analogs of 2-(3-fluoro-4-methylsulfonylaminophenyl)propanamides as potent TRPV1 antagonists” (Eur J Med Chem, 2015)
pIC50, pKi: −log10 of the molar value. Values belong to the compound of their own block, whether it stands above or below them.

What was measured:
[1] = biological target: T1, Transient receptor potential cation channel subfamily V member 1 (Homo sapiens, UniProt Q8NER1); experiment: Antagonist activity at human TRPV1 expressed in CHO cells assessed as inhibition of capsaicin-induced activity by FLIPR assay; assay type: cell-based; settings: for pKi: read-out: Ki
T1 sequence (Q8NER1 whole entry): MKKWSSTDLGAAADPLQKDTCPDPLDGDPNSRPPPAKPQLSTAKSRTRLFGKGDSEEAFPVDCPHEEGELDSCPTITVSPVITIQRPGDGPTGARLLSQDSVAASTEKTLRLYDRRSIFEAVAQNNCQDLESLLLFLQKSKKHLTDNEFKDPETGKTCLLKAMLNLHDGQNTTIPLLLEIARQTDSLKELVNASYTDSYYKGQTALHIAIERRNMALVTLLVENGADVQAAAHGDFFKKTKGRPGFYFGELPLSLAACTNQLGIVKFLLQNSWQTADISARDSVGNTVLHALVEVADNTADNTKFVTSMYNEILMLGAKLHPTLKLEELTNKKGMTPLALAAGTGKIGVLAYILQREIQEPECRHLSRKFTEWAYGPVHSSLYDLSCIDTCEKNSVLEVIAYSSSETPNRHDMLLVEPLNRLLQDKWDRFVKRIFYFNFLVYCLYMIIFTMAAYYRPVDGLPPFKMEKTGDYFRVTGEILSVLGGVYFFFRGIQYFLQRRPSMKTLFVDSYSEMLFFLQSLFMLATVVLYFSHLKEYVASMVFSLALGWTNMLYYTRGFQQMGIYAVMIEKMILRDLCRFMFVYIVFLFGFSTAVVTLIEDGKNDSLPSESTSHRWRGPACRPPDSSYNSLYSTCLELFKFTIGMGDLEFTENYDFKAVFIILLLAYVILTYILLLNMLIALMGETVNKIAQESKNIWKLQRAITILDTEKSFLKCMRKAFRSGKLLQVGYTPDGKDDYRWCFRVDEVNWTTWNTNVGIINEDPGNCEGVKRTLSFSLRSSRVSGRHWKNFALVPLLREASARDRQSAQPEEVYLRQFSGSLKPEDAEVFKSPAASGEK

[2] = biological target: T1, Transient receptor potential cation channel subfamily V member 1; experiment: Antagonist activity at human TRPV1 expressed in CHO cells assessed as inhibition of N-arachidonoyl dopamine-induced activity by FLIPR assay; assay type: cell-based
[3] = biological target: T1, Transient receptor potential cation channel subfamily V member 1; experiment: Antagonist activity at human TRPV1 expressed in CHO cells assessed as inhibition of pH-induced activity by FLIPR assay; assay type: cell-based
[4] = system: Mus musculus; experiment: Inhibition in capsaicin-induced hypothermia in mouse compound dosed orally before capsaicin challenge measured 30 mins post capsaicin treatment; assay type: functional, organism-based
[5] = system: Mus musculus; experiment: Inhibition in capsaicin-induced hypothermia in mouse at 1 mg/kg, po 15 min before capsaicin challenge measured 30 mins post capsaicin treatment; assay type: functional
[6] = system: Mus musculus; experiment: Inhibition in capsaicin-induced hypothermia in mouse at 0.3 mg/kg, po 15 min before capsaicin challenge measured 30 mins post capsaicin treatment; assay type: functional
[7] = system: Mus musculus; experiment: Inhibition in capsaicin-induced hypothermia in mouse at 0.1 mg/kg, po 15 min before capsaicin challenge measured 30 mins post capsaicin treatment; assay type: functional
[8] = system: Mus musculus; experiment: Analgesic activity in mouse assessed as inhibition of formalin-induced response at 1 mg/kg, po; assay type: functional
How it was run: (§1)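 Formalin test in mice after oral dosing. Values are tabulated as MPE and described as % inhibition of the nociceptive response.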

[9] = biological target: T1, Transient receptor potential cation channel subfamily V member 1; experiment: Antagonist activity at human TRPV1 expressed in CHO cells assessed as inhibition of heat at 45 degC-induced activity by FLIPR assay; assay type: cell-based
[10] = system: Mus musculus; experiment: Analgesic activity in mouse assessed as inhibition of formalin-induced response at 0.3 mg/kg, po; assay type: functional; how it was run: as §1
[11] = system: Mus musculus; experiment: Inhibition in capsaicin-induced hypothermia in mouse at 10 mg/kg, po 15 min before capsaicin challenge measured 30 mins post capsaicin treatment; assay type: functional
[12] = system: Mus musculus; experiment: Analgesic activity in mouse assessed as inhibition of formalin-induced response at 0.1 mg/kg, po; assay type: functional; how it was run: as §1

pKi [1]: 9.30
Structure (SMILES): CC(C(=O)NCc1ccc(C(F)(F)Cl)nc1N1CCCCCC1)c1ccc(NS(C)(=O)=O)c(F)c1 (stereo not drawn)

pKi [1]: 8.89
Structure (SMILES): CC(C(=O)NCc1ccc(C(F)(F)Cl)nc1N1CCCCC1)c1ccc(NS(C)(=O)=O)c(F)c1 (stereo not drawn)

pKi [1]: 8.52
Structure (SMILES): CC(C(=O)NCc1ccc(C(F)(F)Cl)nc1SC1CCCCC1)c1ccc(NS(C)(=O)=O)c(F)c1 (stereo not drawn)

pKi [1]: 8.96
Structure (SMILES): CC(C(=O)NCc1ccc(C2CC2)nc1N1CCCCC1)c1ccc(NS(C)(=O)=O)c(F)c1 (stereo not drawn)

pKi [1]: 7.54
Structure (SMILES): CC(C(=O)NCc1ncc(C(F)(F)F)cc1N1CCCCC1)c1ccc(NS(C)(=O)=O)c(F)c1 (stereo not drawn)

Ki ([1]; cho): Not Active
Structure (SMILES): CC(C(=O)NCc1ncc(C(F)(F)F)cc1N1CCCC1)c1ccc(NS(C)(=O)=O)c(F)c1 (stereo not drawn)

pKi [1]: 7.00
Structure (SMILES): CCCCCCOc1nc(C(F)(F)F)cc(C)c1CNC(=O)C(C)c1ccc(NS(C)(=O)=O)c(F)c1 (stereo not drawn)

pKi [1]: 9.05
Structure (SMILES): CC1CCN(c2nc(C3CC3)ccc2CNC(=O)C(C)c2ccc(NS(C)(=O)=O)c(F)c2)CC1 (stereo not drawn)

pKi [2]: 10.70
pIC50 [3]: 7.80
Structure (SMILES): CC1CCN(c2nc(C(F)(F)F)ccc2CNC(=O)C(C)c2ccc(NS(C)(=O)=O)c(F)c2)CC1 (stereo not drawn)

pKi [2]: 10.40
pIC50 [9]: 7.71
Structure (SMILES): CC(C(=O)NCc1ccc(C(F)(F)Cl)nc1OC1CCCC1)c1ccc(NS(C)(=O)=O)c(F)c1 (stereo not drawn)
inhibition [4]: Dose-dependent effect
inhibition in vivo at 1 mg/kg [5]: 60%
inhibition in vivo at 0.3 mg/kg [6]: 41%
inhibition in vivo at 0.1 mg/kg [7]: 23%
MPE [8]: 15%
MPE [10]: 29%
inhibition in vivo at 10 mg/kg [11]: 92%

pKi [1]: 9.00
Structure (SMILES): CC1CC(C)CN(c2nc(C(F)(F)Cl)ccc2CNC(=O)C(C)c2ccc(NS(C)(=O)=O)c(F)c2)C1 (mixture of isomers)

pKi [1]: 9.52
pKi [2]: 10.70
pIC50 [3]: 8.08
pIC50 [9]: 8.15
Structure (SMILES): CCCCOc1nc(C(F)(F)Cl)ccc1CNC(=O)C(C)c1ccc(NS(C)(=O)=O)c(F)c1 (stereo not drawn)
inhibition in vivo at 0.3 mg/kg [6]: 43%
MPE [10]: 73%
MPE [12]: 56%

pKi [1]: 7.23
Structure (SMILES): CC1CCN(c2nc(-c3ccc(F)cc3)ccc2CNC(=O)C(C)c2ccc(NS(C)(=O)=O)c(F)c2)CC1 (stereo not drawn)
